Counter-ions that a name gives are not always drawn.
How the values were obtained:
[1] = target: T1, Kallikrein-5 (Homo sapiens, UniProt Q9Y337); test: Inhibition of human recombinant 6His-Q-FLAG-tagged KLK5 expressed in baculovirus infected Sf9 insect cells using rhodamine-labelled tripeptide as substrate measured at 30 secs interval for 5 mins by FLINT assay
T1 sequence (Q9Y337 whole entry): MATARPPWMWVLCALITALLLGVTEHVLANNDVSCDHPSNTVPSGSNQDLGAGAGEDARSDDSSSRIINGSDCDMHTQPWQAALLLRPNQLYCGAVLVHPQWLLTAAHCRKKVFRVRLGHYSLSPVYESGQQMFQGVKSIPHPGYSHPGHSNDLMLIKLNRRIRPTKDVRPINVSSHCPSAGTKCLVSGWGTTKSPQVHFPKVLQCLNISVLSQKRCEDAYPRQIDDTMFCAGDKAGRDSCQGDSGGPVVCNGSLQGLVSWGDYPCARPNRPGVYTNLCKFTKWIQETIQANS

[2] = target: T1, Kallikrein-5; test: Inhibition of human recombinant 6His-Q-FLAG-tagged KLK5 expressed in baculovirus infected Sf9 insect cells using (Tos-Gly-Pro-Arg)2[R110].2TFA as substrate measured at 30 secs interval for 5 mins by FLINT assay
In short: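 Standard KLK5 assay format. Its theoretical tight-binding limit corresponds to pIC50 8.4.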

[3] = target: T2, Kallikrein-1 (Homo sapiens, UniProt P06870); test: Inhibition of human recombinant N-terminal His-tagged and enterokinase cleavage site-fused KLK1 (19 to 262 residues) expressed in baculovirus infected Sf9 insect cells using R110 labelled GSK3162232A as substrate measured at 30 secs interval for 5 mins by FLINT assay
[4] = target: Coagulation factor X (Homo sapiens, UniProt P00742); test: Inhibition of recombinant human C-terminal 10-His-tagged factor Xa (L24 to K488 residues) expressed in baculovirus infected Sf21 insect cells using Mca-RPKPVE-Nval-WRK(Dnp)-NH2 as substrate incubated for 40 mins by FLINT assay
[5] = target: Plasma kallikrein (Homo sapiens, UniProt P03952); test: Inhibition of human C-terminal 6-His-tagged KLKB1 (G20-A638 residues) expressed in mouse NS0 cells using PFR-AMC as substrate incubated for 40 mins by FLINT assay
[6] = target: Kallikrein-7 (Homo sapiens, UniProt P49862); test: Inhibition of recombinant human C-terminal 10-His-tagged KLK7 (Glu23 to His252 residues) expressed in mouse NS0 cells using 5-FAM-E-A-L-Y-L-V-S-G-C(5-TAMRA) as substrate incubated for 40 mins by FLINT assay
[7] = target: T3, Kallikrein-8 (Homo sapiens, UniProt O60259); test: Inhibition of recombinant human C-terminal 10-His-tagged KLK8 (Gln29 to Gly260 residues) expressed in mouse NS0 cells using BOC-VPR-AMC as substrate incubated for 40 mins by FLINT assay
T3 sequence (O60259 whole entry): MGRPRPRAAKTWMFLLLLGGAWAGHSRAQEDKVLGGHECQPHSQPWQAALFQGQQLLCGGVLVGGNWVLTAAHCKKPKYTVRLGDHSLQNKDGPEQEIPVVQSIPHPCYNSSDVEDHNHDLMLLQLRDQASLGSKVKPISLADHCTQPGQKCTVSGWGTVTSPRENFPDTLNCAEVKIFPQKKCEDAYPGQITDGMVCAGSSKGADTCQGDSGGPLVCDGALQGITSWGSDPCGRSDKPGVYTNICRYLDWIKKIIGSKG

[8] = target: T4, Kallikrein-14 (Homo sapiens, UniProt Q9P0G3); test: Inhibition of recombinant human C-terminal 10-His-tagged KLK14 (Q19 to M248 residues) expressed in mouse NS0 cells using BOC-VPR-AMC as substrate incubated for 40 mins by FLINT assay
T4 sequence (Q9P0G3 whole entry): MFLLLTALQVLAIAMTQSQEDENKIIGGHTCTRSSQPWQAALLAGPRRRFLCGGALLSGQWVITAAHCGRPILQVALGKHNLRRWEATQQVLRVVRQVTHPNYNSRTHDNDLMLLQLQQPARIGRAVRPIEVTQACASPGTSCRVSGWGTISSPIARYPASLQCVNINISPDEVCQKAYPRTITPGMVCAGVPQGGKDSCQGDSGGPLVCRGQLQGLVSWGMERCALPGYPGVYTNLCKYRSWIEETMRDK

[9] = target: T5, Suppressor of tumorigenicity 14 protein (Homo sapiens, UniProt Q9Y5Y6); test: Inhibition of recombinant human N-terminal Met and 6-His-tagged matriptase (G596 to V855 residues) expressed in Escherichia coli using Boc-QAR-AMC as substrate incubated for 40 mins by FLINT assay
T5 sequence (Q9Y5Y6 whole entry): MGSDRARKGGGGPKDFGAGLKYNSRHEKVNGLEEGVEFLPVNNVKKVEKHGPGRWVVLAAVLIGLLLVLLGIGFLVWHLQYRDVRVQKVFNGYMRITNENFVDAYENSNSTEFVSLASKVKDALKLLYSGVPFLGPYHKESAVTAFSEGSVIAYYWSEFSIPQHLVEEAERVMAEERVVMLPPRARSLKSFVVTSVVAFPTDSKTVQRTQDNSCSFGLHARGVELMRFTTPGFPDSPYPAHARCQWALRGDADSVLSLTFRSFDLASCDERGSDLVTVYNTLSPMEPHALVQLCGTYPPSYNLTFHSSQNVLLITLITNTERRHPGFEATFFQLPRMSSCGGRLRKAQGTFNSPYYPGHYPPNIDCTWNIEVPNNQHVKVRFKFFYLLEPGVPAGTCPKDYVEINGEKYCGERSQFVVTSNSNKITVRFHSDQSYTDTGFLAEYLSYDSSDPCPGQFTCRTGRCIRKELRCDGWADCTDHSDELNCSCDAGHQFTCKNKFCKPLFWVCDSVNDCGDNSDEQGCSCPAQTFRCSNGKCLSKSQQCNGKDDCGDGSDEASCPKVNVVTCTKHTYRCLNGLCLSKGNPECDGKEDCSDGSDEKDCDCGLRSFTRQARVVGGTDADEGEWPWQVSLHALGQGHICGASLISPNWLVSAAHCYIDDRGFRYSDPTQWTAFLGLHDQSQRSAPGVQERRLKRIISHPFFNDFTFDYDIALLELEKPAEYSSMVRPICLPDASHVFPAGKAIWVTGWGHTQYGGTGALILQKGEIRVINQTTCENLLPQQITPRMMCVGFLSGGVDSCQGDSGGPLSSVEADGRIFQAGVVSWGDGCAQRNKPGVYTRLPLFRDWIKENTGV

[10] = target: Prothrombin (Homo sapiens, UniProt P00734); test: Inhibition of human recombinant C-terminal 10-His-tagged thrombin (M1 to E622 residues) expressed in mouse NS0 cells using BOC-VPR-AMC as substrate incubated for 40 mins by FLINT assay
[11] = target: T6, Neutrophil elastase (Homo sapiens, UniProt P08246); test: Inhibition of human neutrophil elastase using MeOSuc-AAPV-AMC as substrate incubated for 40 mins by FLINT assay
T6 sequence (P08246 whole entry): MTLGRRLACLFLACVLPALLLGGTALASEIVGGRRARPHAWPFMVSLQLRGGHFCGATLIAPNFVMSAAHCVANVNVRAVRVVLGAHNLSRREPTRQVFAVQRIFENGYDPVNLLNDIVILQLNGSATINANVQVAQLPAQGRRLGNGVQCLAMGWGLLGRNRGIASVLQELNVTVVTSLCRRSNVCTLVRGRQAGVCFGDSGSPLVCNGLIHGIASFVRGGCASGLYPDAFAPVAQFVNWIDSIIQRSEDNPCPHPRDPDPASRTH

[12] = target: Urokinase-type plasminogen activator (Homo sapiens, UniProt P00749); test: Inhibition of recombinant human C-terminal 10-His-tagged urokinase (M1 to L431 residues) expressed in mouse NS0 cells using Z-GGR-AMC as substrate incubated for 40 mins by FLINT assay
[13] = target: Kallikrein-5 (Homo sapiens) (UniProt Q9Y337); test: Covalent reversible inhibition of human recombinant 6His-Q-FLAG-tagged KLK5 expressed in baculovirus infected Sf9 insect cells assessed as dissociation rate constant
In short: (§1)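 Jump-dilution experiment used to follow dissociation from KLK5. The apparent off-rate constant (K-off, per min) and dissociation half-life (T1/2) were derived from it.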

[14] = target: T1, Kallikrein-5; test: Inhibition of human recombinant 6His-Q-FLAG-tagged KLK5 expressed in baculovirus infected Sf9 insect cells using (Tos-Gly-Pro-Arg)2[R110].2TFA as substrate measured at 30 secs interval for 5 mins using 1 x 10'10M enzyme by FLINT assay
[15] = target: Kallikrein-5 (Homo sapiens) (UniProt Q9Y337); test: Covalent reversible inhibition of human recombinant 6His-Q-FLAG-tagged KLK5 expressed in baculovirus infected Sf9 insect cells assessed as dissociation half life; in short: as §1
[16] = Dissociation constant, borocycle pKa of the compound; type: physicochemical
[17] = species: Homo sapiens; test: Selectivity ratio of IC50 for human recombinant N-terminal His-tagged and enterokinase cleavage site-fused KLK1 (19 to 262 residues) expressed in baculovirus infected Sf9 insect cells to IC50 for human recombinant 6His-Q-FLAG-tagged KLK5 expressed in baculovirus infected Sf9 insect cells
[18] = species: Homo sapiens; test: Selectivity ratio of IC50 for human C-terminal 6-His-tagged KLKB1 (G20 to A638 residues) expressed in mouse NS0 cells to IC50 for human recombinant 6His-Q-FLAG-tagged KLK5 expressed in baculovirus infected Sf9 insect cells
[19] = target: T2, Kallikrein-1; test: Inhibition of human recombinant N-terminal His-tagged and enterokinase cleavage site-fused KLK1 (19 to 262 residues) expressed in baculovirus infected Sf9 insect cells at 10 uM using R110 labelled GSK3162232A as substrate measured at 30 secs interval for 5 mins by FLINT assay relative to control

IC50 [1] [µM]	IC50 [2] [µM]	IC50 [3] [µM]	IC50 [4] [µM]	IC50 [5] [µM]	IC50 [6] [µM]	IC50 [7] [µM]	IC50 [8] [µM]	IC50 [9] [µM]	IC50 [10] [µM]	IC50 [11] [µM]	IC50 [12] [µM]	Kdiss [13] [s⁻¹]	IC50 [14] [µM]	T1/2 [15] [min]	pKa [16]	inhibition [19] [%]	SMILES	Ratio IC50 [17]	Ratio IC50 [18]
501	–	–	–	–	–	–	–	–	–	–	–	–	–	–	–	–	N=C(N)c1ccccc1 [BENZAMIDINE HYDROCHLORIDE]	–	–
–	0.00501	2	3.98	0.398	> 100	0.0316	0.398	2	20	> 100	> 100	0.00214	< 0.000794	5	–	–	N=C(N)c1ccc([C@@H]2Cc3ccc(C(F)(F)F)cc3B(O)O2)cc1OCc1cccnc1	–	–
–	–	31.6	7.94	0.1	> 100	0.398	0.794	6.31	2.51	5.01	50.1	–	0.00398	–	4.83	–	N=C(N)c1ccc(C2Cc3ccccc3B(O)O2)cc1OCc1cccnc1 (racemic)	> 100	10
–	0.0126	> 10	31.6	0.2	> 100	2	12.6	31.6	20	> 100	> 100	–	0.00251	–	4.51	24	N=C(N)c1ccc(CC2OB(O)c3cc(C(F)(F)F)ccc32)cc1OCc1cccnc1 (racemic)	–	10
–	0.02	> 10	31.6	0.794	> 100	10	25.1	25.1	6.31	25.1	> 100	–	0.00794	–	4.73	10	Cc1ccc2c(c1)C(Cc1ccc(C(=N)N)c(OCc3cccnc3)c1)OB2O (racemic)	–	10
–	0.0794	10	–	–	–	–	–	–	–	–	–	–	–	–	–	–	N=C(N)c1ccc(C2Cc3ccccc3B(O)O2)cc1 (racemic)	30 to 100	–
–	0.02	316	> 100	0.0794	> 100	0.2	2	7.94	10	12.6	79.4	–	0.00631	–	4.8	–	N=C(N)c1ccc(CC2OB(O)c3ccccc32)cc1OCc1cccnc1 (racemic)	> 100	10
–	0.158	5.01	–	–	–	–	–	–	–	–	–	–	–	–	–	–	N=C(N)c1ccc(CC2OB(O)c3ccccc32)cc1 (racemic)	30 to 100	–
–	0.0398	> 10	79.4	1.26	> 100	12.6	39.8	25.1	31.6	> 100	> 100	–	0.0251	–	4.71	13	COc1ccc2c(c1)C(Cc1ccc(C(=N)N)c(OCc3cccnc3)c1)OB2O (racemic)	–	10

— ChEMBL document CHEMBL4396973, “Design and development of a series of borocycles as selective, covalent kallikrein 5 inhibitors” (Bioorg Med Chem Lett, 2019)
